ChEMBL document CHEMBL3877315, “Synthesis, biological evaluation and molecular docking analysis of 2-phenyl-benzofuran-3-carboxamide derivatives as potential inhibitors of Staphylococcus aureus Sortase A” (Bioorg Med Chem, 2017)

assay: Inhibition of Staphylococcus aureus Sortase A delta 59 mutant using Abz-LPATG-Dnp as substrate preincubated for 1 hr followed by substrate addition measured after 30 mins by HPLC method
Summary of the method: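 His6-tagged SrtA59 expressed from pET28 in E. coli, IPTG-induced, Ni-NTA purified. Enzyme 5 µM was pre-incubated with inhibitor in DMSO (final 12.5~200 µM) for 1 h at 37 °C in 50 mM Tris-HCl pH 7.5, 150 mM NaCl, 5 mM CaCl₂, 0.05% Tween 20. Abz-LPATG-Dnp added at 10 µM final; stopped with HCl. G-Dnp peak area read at 355 nm by reverse-phase HPLC and compared with no-inhibitor control. IC50 taken at 50% decrease; three repeats.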

Going from CC(C)CNC(=O)c1c(-c2ccc(COC(=O)c3ccc(N)cc3)cc2)oc2ccccc12 to CC(C)CNC(=O)c1c(-c2ccc(COC(=O)Cc3ccc(C(F)(F)F)cc3)cc2)oc2ccccc12, the IC50 rises from 52.3 µM to > 200 µM. The first is the more potent here.

CC(C)CNC(=O)c1c(-c2ccc(COC(=O)c3ccc([N+](=O)[O-])c(O)c3)cc2)oc2ccccc12 and CCCCNC(=O)c1c(-c2ccc(COC(=O)c3ccc(O)c(O)c3)cc2)oc2ccccc12 are within 1.5-fold of each other in IC50: 60.6 µM for the first, 66 µM for the second.

First: CC(C)CNC(=O)c1c(-c2ccc(COc3ccc(Cl)cc3)cc2)oc2ccccc12
Second: CC(C)CNC(=O)c1c(-c2ccc(COc3cccc(O)c3)cc2)oc2ccccc12
The IC50 of the first is higher: > 200 µM for the first, 86.4 µM for the second. The second is the more potent here.

Going from CCCCNC(=O)c1c(-c2ccc(COC(=O)c3ccc(O)cc3)cc2)oc2ccccc12 to CC(C)CNC(=O)c1c(-c2ccc(COC(=O)c3ccc(N(C)C)cc3)cc2)oc2ccccc12, the IC50 rises from 186 µM to > 200 µM.

CC(C)CNC(=O)c1c(-c2ccc(COC(=O)Cc3cccc(O)c3)cc2)oc2ccccc12 and CC(C)CNC(=O)c1c(-c2ccc(COc3ccc(C#N)cc3)cc2)oc2ccccc12 are within 1.5-fold of each other in IC50: 76.3 µM for the first, 97 µM for the second.

First: Cc1ccc(OCc2ccc(-c3oc4ccccc4c3C(=O)NCC(C)C)cc2)cc1
Second: CC(C)CNC(=O)c1c(-c2ccc(COC(=O)/C=C/c3ccc(O)cc3)cc2)oc2ccccc12
The IC50 of the first is higher: > 200 µM for the first, 158 µM for the second. The second is the more potent here.

Compared with CC(C)CNC(=O)c1c(-c2ccc(COC(=O)c3ccc(S)cc3)cc2)oc2ccccc12, CC(=O)c1cccc(OCc2ccc(-c3oc4ccccc4c3C(=O)NCC(C)C)cc2)c1 is 1.7-fold higher in IC50: 89.1 µM for the first, 148 µM for the second.

Compared with CC(C)CNC(=O)c1c(-c2ccc(COC(=O)c3cc(O)cc(O)c3)cc2)oc2ccccc12, CCCCNC(=O)c1c(-c2ccc(COc3ccc(C(=O)OC)cc3)cc2)oc2ccccc12 is higher in IC50: 34.5 µM for the first, > 200 µM for the second.

CC(C)CNC(=O)c1c(-c2ccc(COC(=O)Cc3ccc(O)cc3)cc2)oc2ccccc12 and CC(C)CNC(=O)c1c(-c2ccc(COc3ccc(CO)cc3)cc2)oc2ccccc12 are within 1.5-fold of each other in IC50: 84 µM for the first, 121 µM for the second.

Going from CC(C)CNC(=O)c1c(-c2ccc(COC(=O)c3ccc(F)cc3)cc2)oc2ccccc12 to COc1cc(OC)cc(C(=O)OCc2ccc(-c3oc4ccccc4c3C(=O)NCC(C)C)cc2)c1, the IC50 falls from > 200 µM to 62 µM. The second is the more potent here.

Compared with CC(C)CNC(=O)c1c(-c2ccc(COC(=O)c3ccccc3)cc2)oc2ccccc12, CC(C)CNC(=O)c1c(-c2ccc(COC(=O)Cc3ccc([N+](=O)[O-])cc3)cc2)oc2ccccc12 is higher in IC50: 158 µM for the first, > 200 µM for the second. The first is the more potent here.

CC(C)CNC(=O)c1c(-c2ccc(COC(=O)c3ccc(O)c(O)c3)cc2)oc2ccccc12 and CC(C)CNC(=O)c1c(-c2ccc(COC(=O)c3ccc(O)cc3O)cc2)oc2ccccc12 are within 1.5-fold of each other in IC50: 39.6 µM for the first, 57 µM for the second.

CC(C)CNC(=O)c1c(-c2ccc(COC(=O)Cc3ccccc3O)cc2)oc2ccccc12 and CC(C)CNC(=O)c1c(-c2ccc(COc3cccc(C=O)c3)cc2)oc2ccccc12 are the same in IC50: 89 µM for the first, 89 µM for the second.

CC(C)CNC(=O)c1c(-c2ccc(COC(=O)c3ccccc3O)cc2)oc2ccccc12 and COc1cc(C(=O)OCc2ccc(-c3oc4ccccc4c3C(=O)NCC(C)C)cc2)cc(OC)c1OC are within 1.5-fold of each other in IC50: 76.4 µM for the first, 55.2 µM for the second.

CC(=O)Nc1ccc(OCc2ccc(-c3oc4ccccc4c3C(=O)NCC(C)C)cc2)cc1 and CC(=O)Nc1cccc(OCc2ccc(-c3oc4ccccc4c3C(=O)NCC(C)C)cc2)c1 are within 1.5-fold of each other in IC50: 171 µM for the first, 148 µM for the second.

Going from CC(C)CNC(=O)c1c(-c2ccc(COC(=O)c3ccccc3[N+](=O)[O-])cc2)oc2ccccc12 to CC(C)CNC(=O)c1c(-c2ccc(COC(=O)c3ccc(O)cc3)cc2)oc2ccccc12, the IC50 falls from > 200 µM to 43 µM.

Compared with Para-Hydroxymercuribenzoic acid, CCCCNC(=O)c1c(-c2ccc(COc3ccc(S(C)(=O)=O)cc3)cc2)oc2ccccc12 is higher in IC50: 130 µM for the first, > 200 µM for the second.

Compared with CC(C)CNC(=O)c1c(-c2ccc(COC(=O)Cc3cccc(C(F)(F)F)c3)cc2)oc2ccccc12, CC(C)CNC(=O)c1c(-c2ccc(COc3ccc(S(C)(=O)=O)cc3)cc2)oc2ccccc12 is lower in IC50: > 200 µM for the first, 132 µM for the second.

Going from CC(C)CNC(=O)c1c(-c2ccc(COC(=O)c3cccc(O)c3)cc2)oc2ccccc12 to CC(C)CNC(=O)c1c(-c2ccc(COC(=O)Cc3ccc(O)c(O)c3)cc2)oc2ccccc12, the IC50 falls from 50.6 µM to 30.8 µM (1.6-fold). The second is the more potent here.
